Hits are enriched below; roughly 2.5% of the tested compounds scored in any of these assays.
MC4R ag barr: activates human MC4R beta-arrestin recruitment; U2OS MC4R beta-arrestin complementation, luminescence; percent of melanotan II response, DMSO zero; AID 540308; P32245; activation, % at 8.9 µM; 360,000 tested, 0.98% active;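 active = activation above a per-plate cutoff, the mean activation of sample wells on that plate plus 3 SD, cut at about 8% in these data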
Target sequence (P32245 whole entry, looked up): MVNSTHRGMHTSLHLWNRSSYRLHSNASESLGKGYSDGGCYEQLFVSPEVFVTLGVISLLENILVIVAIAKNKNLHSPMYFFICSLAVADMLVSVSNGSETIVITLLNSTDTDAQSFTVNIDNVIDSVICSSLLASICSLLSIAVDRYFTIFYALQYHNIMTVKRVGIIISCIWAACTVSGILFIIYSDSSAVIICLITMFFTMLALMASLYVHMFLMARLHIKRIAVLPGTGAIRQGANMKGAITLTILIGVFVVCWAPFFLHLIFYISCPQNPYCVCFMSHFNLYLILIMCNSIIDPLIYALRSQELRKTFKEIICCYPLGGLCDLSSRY
MC4R antagonist: antagonists of human melanocortin 4 receptor (MC4R) | P32245 | MC4R-expressing cells, MTII-stimulated cAMP, LANCE TR-FRET | inhibition, % at 6.5 µM | 360,000 tested, 0.48% active;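 active = inhibition above its plate's cutoff, the mean of tested wells on that plate plus 3 SD, cut at about 29% in these data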;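 note: 0% = Melanotan II alone and 100% = Melanotan II plus saturating MCL0020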
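System: U2OS cells stably expressing human melanocortin 4 receptor (MC4R). Reagent: Melanotan II challenge after compound preincubation. Doses: 6.5 µM. Times: 30-min compound, 1-h challenge, 1-h detection, room temperature. Measured by: TR-FRET with Eu-cAMP and labeled anti-cAMP, 671 nm. Replicates: singlicate.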
NALP1 yeast inh: NALP1 inhibition | 280,000 tested, 0.61% active | S. cerevisiae NALP1/ASC/caspase-1 growth, X-gal OD620, 72 h | inhibition, % at 10 µM; in the data active = inhibition mostly above about 24%, no sharp cut-off; inactive = mostly below about 32%
TbMetRS inhib: blocks T. brucei methionyl-tRNA synthetase activity. inhibition, % at 11.9 µM. AID 624268. 360,000 tested, 0.4% active. purified T. brucei MetRS, ATP depletion, Kinase-Glo luminescence;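 active = inhibition above a per-plate cutoff of the control wells' mean inhibition plus 3 SD, cut at about 5.5% in these data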;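 note: 0% = DMSO wells median and 100% = median of wells with control inhibitor compound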
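Dosing: 11.9 µM compound single dose, 0.9% DMSO; Assay system: purified T. brucei MetRS enzyme; Measured by: Kinase-Glo luciferase luminescence reporting remaining unconsumed ATP; Schedule: 15 min plus 2 h at 25 °C.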
Bfl-1 A1 inh: inhibitors of the anti-apoptotic protein A1, read as caspase activation | caspase activation, % (no concentration beside the values) | 330,000 tested, 0.066% active | MEF A1-2A-BIM cells, Caspase-Glo 3/7 luminescence, 3 h; percent of clofoctol response, vehicle zero;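 active = over half of replicate activation scores above 10%, or exactly half above 10 with the replicate mean above 10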
NLRP3 yeast inh: blocks the NALP3 inflammasome reconstituted in yeast | Yeast reconstituted NLRP3/ASC/caspase-1, beta-gal luminescence, 24 h | inhibition, % at 10 µM | 330,000 tested, 0.39% active | AID 2825;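 active = inhibition of 50% or more; inactive = inhibition below 50%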;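 note: plate controls were induced DMSO wells for no effect and uninduced yeast grown without galactose for full effect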
Active calls of the source: *.

Results for O=C(NCCN1CCN(c2ccccc2)CC1)c1ccc(NC(=O)C2CCCO2)cc1 (centres undefined) ?
MC4R ag barr: -2; MC4R antagonist: 1; NALP1 yeast inh: 42*; TbMetRS inhib: -1; Bfl-1 A1 inh: 1; NLRP3 yeast inh: 2

How did COc1ccc(C(=O)c2sc(Nc3ccccc3)c(C(=O)Nc3ccc(OC)c(OC)c3)c2N)cc1 do in these assays?
MC4R ag barr: -2; MC4R antagonist: 9; NALP1 yeast inh: 17; TbMetRS inhib: -1; Bfl-1 A1 inh: -1; NLRP3 yeast inh: 27

What do the screens show for `CCCOc1ccc(/C=N/NC(=O)CN(c2ccc(OCC)cc2)S(C)(=O)=O)cc1`?
MC4R ag barr: 3; MC4R antagonist: 1; TbMetRS inhib: 0; Bfl-1 A1 inh: -1; NLRP3 yeast inh: -4

Results for COCCCn1c(SCCc2ccccc2)nc2cc(OC)c(OC)cc2c1=N ?
MC4R ag barr: 9.4*; MC4R antagonist: 14; NALP1 yeast inh: -91; TbMetRS inhib: -1; Bfl-1 A1 inh: -1; NLRP3 yeast inh: 5

Results for Cc1cc(C)c2nc(-c3ccccc3)ccc2c1 ?
TbMetRS inhib: 0

Results for COc1cccc2sc(N(CCCN(C)C)C(=O)c3ccc(S(=O)(=O)N4CCc5ccccc5C4)cc3)nc12 ?
MC4R ag barr: 9.0*; MC4R antagonist: -4; NALP1 yeast inh: 14; TbMetRS inhib: -1; Bfl-1 A1 inh: -1; NLRP3 yeast inh: 12

What do the screens show for `NC(=O)C(CC(=O)O)NC(=O)[C@@H]1CCCCNc2c(I)cc([N+](=O)[O-])cc2C(=O)N[C@@H](CO)C(=O)NCC(=O)N1` (some centres undefined)?
NALP1 yeast inh: 27

What do the screens show for `COc1ccc(NC(=O)c2ccccc2-c2ccc(C(F)(F)F)cc2)cc1S(=O)(=O)N1CCOCC1`?
MC4R ag barr: -1; MC4R antagonist: 1; NALP1 yeast inh: 30; TbMetRS inhib: -1; Bfl-1 A1 inh: 0; NLRP3 yeast inh: -20

How did O=C(Cc1coc2ccc3ccccc3c12)NC1CCCc2ccccc21 (centres undefined) do in these assays?
MC4R ag barr: 9.1*; MC4R antagonist: 5; TbMetRS inhib: 0; Bfl-1 A1 inh: 0; NLRP3 yeast inh: 29

How did N#Cc1cc(N)c(Nc2ccccc2)cc1C#N do in these assays?
MC4R ag barr: -1; MC4R antagonist: -1; NALP1 yeast inh: 4; TbMetRS inhib: 8.2*; Bfl-1 A1 inh: 2; NLRP3 yeast inh: 15

Results for CN(C)C(=O)c1cccc(-c2cnc3c(NC=O)cc(-c4ccc(N(C)C)cc4)cn23)c1 ?
MC4R ag barr: 8.6*; MC4R antagonist: -18; TbMetRS inhib: 0

Results for CC(=O)Nc1ccc(NC(=O)CNC(=O)c2sc3ccccc3c2Cl)cc1 ?
MC4R ag barr: 0; MC4R antagonist: 5; TbMetRS inhib: 0; Bfl-1 A1 inh: 1; NLRP3 yeast inh: -6

How did Cc1cc(NC(=O)CSc2nnc(-c3c[nH]c4ccccc34)n2-c2ccc(Cl)cc2)no1 do in these assays?
MC4R ag barr: 12*; MC4R antagonist: 6; NALP1 yeast inh: 7; TbMetRS inhib: 0; Bfl-1 A1 inh: -1; NLRP3 yeast inh: 4

How did COC(=O)c1sc(-c2ccccc2)cc1NC(C)=O do in these assays?
MC4R ag barr: -1; MC4R antagonist: 1; NALP1 yeast inh: 1; TbMetRS inhib: -1; Bfl-1 A1 inh: 0; NLRP3 yeast inh: 24

What do the screens show for `CCOc1ccc(/C=C/C(=O)OC(C)C(=O)NC2CCCCC2C)cc1OC` (centres undefined)?
MC4R ag barr: 1; MC4R antagonist: 3; TbMetRS inhib: 0; Bfl-1 A1 inh: 0; NLRP3 yeast inh: 21

What do the screens show for `COc1cccc2sc(N(CCN(C)C)C(=O)c3ccc4c(c3)CCCC4)nc12`?
MC4R ag barr: 3; MC4R antagonist: 1; NALP1 yeast inh: 39; TbMetRS inhib: 0; Bfl-1 A1 inh: 0; NLRP3 yeast inh: 19

How did S=C(NCc1ccc(Cl)cc1Cl)Nc1ccccc1 do in these assays?
MC4R ag barr: 8.9*; MC4R antagonist: 12; NALP1 yeast inh: 33; TbMetRS inhib: 2; Bfl-1 A1 inh: 0; NLRP3 yeast inh: 41

What do the screens show for `O=C(N1CCN(c2ccccn2)CC1)C(Cl)(Cl)Cl`?
MC4R ag barr: -2; MC4R antagonist: -3; NALP1 yeast inh: 55*; TbMetRS inhib: 0; Bfl-1 A1 inh: 1; NLRP3 yeast inh: 24

How did Cc1ccc(NC(=O)N2CCCC2)cc1Cl do in these assays?
MC4R ag barr: 4; MC4R antagonist: -5; NALP1 yeast inh: 38*; TbMetRS inhib: -2; Bfl-1 A1 inh: 0; NLRP3 yeast inh: 8

What do the screens show for `Cn1c(SCC(=O)NC2CCCC2)nnc1C(F)(F)F`?
MC4R ag barr: -2; MC4R antagonist: 8; TbMetRS inhib: -1; Bfl-1 A1 inh: 1; NLRP3 yeast inh: 3

Results for O=C(N/N=C/c1cc(Cl)ccc1O)c1ccc(Br)cc1 ?
MC4R ag barr: 0; MC4R antagonist: 15; NALP1 yeast inh: 46*; TbMetRS inhib: 0; Bfl-1 A1 inh: -1

How did COc1ccc(C(=O)N/N=C(\C)CC(=O)Nc2ccccn2)cc1OC do in these assays?
MC4R ag barr: 0; MC4R antagonist: 10; NALP1 yeast inh: -1; TbMetRS inhib: -1; Bfl-1 A1 inh: 0; NLRP3 yeast inh: 16

How did O=C(/C=C/c1ccc(OCCCF)cc1)NCc1ccc(Cl)c(Cl)c1 do in these assays?
MC4R ag barr: 8.9*; MC4R antagonist: 9; NALP1 yeast inh: -15; TbMetRS inhib: -1; Bfl-1 A1 inh: 0; NLRP3 yeast inh: 17

Results for Fc1cccc(Cc2c(-c3cccc(Cl)c3)nc3c(Cl)cc(C(F)(F)F)cn23)c1 ?
TbMetRS inhib: 0

How did CCOc1cc(CNCc2ccccc2)ccc1OCc1ccc(Cl)cc1 do in these assays?
MC4R ag barr: 8; MC4R antagonist: -6; NALP1 yeast inh: 31; TbMetRS inhib: 0; Bfl-1 A1 inh: 2; NLRP3 yeast inh: 35

How did O=C(Nc1ccc(Br)cc1)N1CCCCCCC1 do in these assays?
MC4R ag barr: -1; MC4R antagonist: -1; NALP1 yeast inh: 15; TbMetRS inhib: -1; Bfl-1 A1 inh: 0; NLRP3 yeast inh: 3

Results for CCCCCC(=O)N1C[C@H](O)[C@@H](n2cc(C3CC3)nn2)C[C@@H]1c1ccc(Cl)cc1 ?
MC4R ag barr: -1; MC4R antagonist: 12; TbMetRS inhib: -1

Results for CCOc1ccc2[nH]c3c(NCCO)ncnc3c2c1 ?
MC4R ag barr: -3; MC4R antagonist: 18; NALP1 yeast inh: -3; TbMetRS inhib: 0; Bfl-1 A1 inh: 1; NLRP3 yeast inh: 6

How did CC(C)(ONC(=O)Nc1ccccc1Cl)C(=O)O do in these assays?
MC4R ag barr: 2; MC4R antagonist: 14; NALP1 yeast inh: 30*; TbMetRS inhib: 0; Bfl-1 A1 inh: 2; NLRP3 yeast inh: 7

Bioassay records as filed in PubChem.
